ChEMBL document CHEMBL1641569, “Synthetic conjugates of genistein affecting proliferation and mitosis of cancer cells” (Bioorg Med Chem, 2011)
Calls of active or inactive are those of the source. No cut-off for these calls is given here.

Assays:
[1] = system: HCT-116; experiment: Cell cycle arrest in human HCT116 cells assessed as accumulation at G2/M phase after 24 hrs by propidium iodide staining-based flow cytometry; type: functional
Procedure, shortened: (§1)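 Subconfluent cultures exposed continuously to compound; floating and trypsinized adherent cells pooled, PBS-washed, fixed in ice-cold 70% ethanol 30 min, RNase (100 µg/mL) treated, stained with propidium iodide, DNA content measured by flow cytometry to give G1, S, G2/M, apoptotic (sub-G1) and polyploid fractions. Experiments repeated at least twice.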

[2] = system: HCT-116; experiment: Cytotoxicity against human HCT116 cells after 72 hrs by MTT assay; type: functional, cell-based; settings: HCT-116, 72 h
[3] = system: HCT-116; experiment: Inhibition of mitosis in human HCT116 cells assessed as mitotic index at 20 uM after 24 hrs by fluorescence assay; type: functional
Procedure, shortened: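 Cells treated 24 h, collected as for cell cycle analysis, cytospun, fixed in cold methanol, stained with 3 µM DAPI; mitotic cells counted among 1000 cells under 40× objective. Mean ± SD from three independent experiments.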

[4] = system: AGS; experiment: Cytotoxicity against human AGS cells after 72 hrs by MTT assay; type: functional, cell-based
Procedure, shortened: (§2)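 Cells seeded at 2 × 10³ per well, 24 h later exposed continuously 72 h to varying concentrations; then 0.5 mg/mL MTT in phenol red-free DMEM 3 h at 37 °C, formazan dissolved in 2-propanol/HCl, OD 570 nm. Viability relative to DMSO vehicle; IC50 = concentration reducing viability by 50%; triplicate wells, at least three independent experiments, mean ± SD.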

[5] = system: LNCaP; experiment: Cytotoxicity against human LNCAP cells after 72 hrs by SRB assay; type: functional, cell-based
Procedure, shortened: (§3)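 Cells plated at 2 × 10³ per well 24 h before continuous 72 h exposure to a concentration series; fixed with cold 50% TCA 1 h at 4 °C, stained with 0.4% sulforhodamine B in 1% acetic acid 30 min, bound dye extracted in 10 mM Tris base, OD 540 nm. Viability as % of DMSO control; IC50 = concentration reducing viability 50%; triplicates, ≥3 experiments.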

[6] = system: LoVo; experiment: Cytotoxicity against human LoVo cells after 72 hrs by MTT assay; type: functional, cell-based; procedure, shortened: as §2
[7] = system: Caco-2; experiment: Cytotoxicity against human Caco2 cells after 72 hrs by MTT assay; type: functional, cell-based; settings: Caco-2, 72 h; procedure, shortened: as §2
[8] = system: MCF7; experiment: Cytotoxicity against human MCF7 cells after 72 hrs by SRB assay; type: functional, cell-based; settings: MCF7, 72 h; procedure, shortened: as §3
[9] = system: SK-BR-3; experiment: Cytotoxicity against human SKBR3 cells after 72 hrs by SRB assay; type: functional, cell-based; settings: SK-BR-3, 72 h; procedure, shortened: as §3
[10] = system: A549; experiment: Cytotoxicity against human A549 cells after 72 hrs by SRB assay; type: functional, cell-based; settings: A549, 72 h; procedure, shortened: as §3
[11] = system: DU-145; experiment: Cytotoxicity against human DU145 cells after 72 hrs by MTT assay; type: functional, cell-based; settings: DU-145, 72 h; procedure, shortened: as §2
[12] = system: PC-3; experiment: Cytotoxicity against human PC3 cells after 72 hrs by MTT assay; type: functional, cell-based; settings: PC-3, 72 h; procedure, shortened: as §2
[13] = system: HT-29; experiment: Cytotoxicity against human HT-29 cells after 72 hrs by SRB assay; type: functional, cell-based; settings: HT-29, 72 h; procedure, shortened: as §3
[14] = system: T98G; experiment: Cytotoxicity against human T98G cells after 72 hrs by SRB assay; type: functional, cell-based; procedure, shortened: as §3
[15] = system: HCT-116; experiment: Induction of senescence in human HCT116 cells assessed as beta galactosidase activity at 20 uM
[16] = system: HCT-116; experiment: Inhibition of mitosis in human HCT116 cells assessed as appearance of normal bipolar spindle at 5 uM after 24 hrs by immunofluorescence assay; type: functional; parameters: scale not given: the % may be the effect or the level left
Procedure, shortened: (§4)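 Cells treated 24 h on chamber slides, fixed in ice-cold methanol, blocked with 1% goat serum, stained with mouse anti-β-tubulin (1:50) then FITC anti-mouse, DAPI counterstained; 100 mitotic cells per treatment scored at 100× oil for spindle type (normal bipolar, bipolar with lagging chromosomes, tri/multipolar, monopolar). Mean ± SD of two experiments.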

[17] = system: HCT-116; experiment: Inhibition of mitosis in human HCT116 cells assessed as appearance of monopolar spindle at 10 uM after 24 hrs by immunofluorescence assay; type: functional; parameters: scale not given: the % may be the effect or the level left; procedure, shortened: as §4
[18] = system: HCT-116; experiment: Inhibition of mitosis in human HCT116 cells assessed as appearance of bipolar spindle with large mass of lagging chromosomes at spindle poles at 20 uM after 24 hrs by immunofluorescence assay; type: functional; parameters: scale not given: the % may be the effect or the level left; procedure, shortened: as §4
[19] = system: HCT-116; experiment: Inhibition of mitosis in human HCT116 cells assessed as appearance of tripolar and multipolar spindle at 20 uM after 24 hrs by immunofluorescence assay; type: functional; parameters: scale not given: the % may be the effect or the level left; procedure, shortened: as §4
[20] = system: HCT-116; experiment: Inhibition of mitosis in human HCT116 cells assessed as appearance of normal bipolar spindle at 20 uM after 24 hrs by immunofluorescence assay; type: functional; parameters: scale not given: the % may be the effect or the level left; procedure, shortened: as §4
[21] = system: HCT-116; experiment: Induction of apoptosis in human HCT116 cells harboring p53 protein assessed as effect on apoptotic index at 20 uM after 72 hrs by DNA laddering assay; type: functional
Procedure, shortened: (§5)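 Floating and trypsin-detached adherent cells pooled, cytospun, fixed and TUNEL-labelled; apoptotic index scored among 500 nuclei, three experiments. In parallel, DNA extracted (proteinase K/SDS overnight 56 °C, phenol/chloroform, RNase A) and run on 1.8% agarose/ethidium bromide gel in 0.5× TBE for laddering. Controls received 0.2% DMSO; 24, 48, 72 h treatments.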

[22] = system: HCT-116; experiment: Inhibition of mitosis in human HCT116 cells assessed as appearance of normal bipolar spindle at 10 uM after 24 hrs by immunofluorescence assay; type: functional; parameters: scale not given: the % may be the effect or the level left; procedure, shortened: as §4
[23] = system: HCT-116; experiment: Induction of apoptosis in human HCT116 cells assessed as appearance of hypodiploid nucleus at 5 to 20 uM after 48 hrs by flow cytometry; type: functional, cell-based; procedure, shortened: as §1
[24] = system: HCT-116; experiment: Inhibition of mitosis in human HCT116 cells assessed as appearance of tripolar and multipolar spindle at 5 uM after 24 hrs by immunofluorescence assay; type: functional; parameters: scale not given: the % may be the effect or the level left; procedure, shortened: as §4
[25] = system: HCT-116; experiment: Inhibition of mitosis in human HCT116 cells assessed as appearance of monopolar spindle at 20 uM after 24 hrs by immunofluorescence assay; type: functional; parameters: scale not given: the % may be the effect or the level left; procedure, shortened: as §4
[26] = Inhibition of tubulin polymerization after 1 hr
Procedure, shortened: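 Cell-free assay: >97% pure tubulin in G-PEM buffer (80 mM PIPES, 2 mM MgCl2, 0.5 mM EGTA, 1 mM GTP, pH 6.9) plus 5% glycerol, with vehicle, compound (10, 20, 50 µM) or 3 µM paclitaxel, in pre-warmed plate at 37 °C; absorbance at 340 nm read every minute for 1 h. Repeated twice.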

[27] = system: HCT-116; experiment: Cytotoxicity against p53-deficient human HCT116 cells after 72 hrs by MTT assay; type: functional, cell-based; settings: HCT-116, 72 h; procedure, shortened: as §2
[28] = system: HCT-116; experiment: Inhibition of mitosis in human HCT116 cells assessed as appearance of bipolar spindle with large mass of lagging chromosomes at spindle poles at 5 uM after 24 hrs by immunofluorescence assay; type: functional; parameters: scale not given: the % may be the effect or the level left; procedure, shortened: as §4
[29] = system: AGS; experiment: Cell cycle arrest in human AGS cells assessed as accumulation at G2/M phase at 20 uM after 24 hrs by propidium iodide staining-based flow cytometry; type: functional; procedure, shortened: as §1
[30] = system: HCT-116; experiment: Inhibition of mitosis in human HCT116 cells assessed as appearance of tripolar and multipolar spindle at 10 uM after 24 hrs by immunofluorescence assay; type: functional; parameters: scale not given: the % may be the effect or the level left; procedure, shortened: as §4
[31] = system: A549; experiment: Cell cycle arrest in human A549 cells assessed as accumulation at G2/M phase at 20 uM after 24 hrs by propidium iodide staining-based flow cytometry; type: functional; procedure, shortened: as §1
[32] = system: HCT-116; experiment: Induction of apoptosis in p53-deficient human HCT116 cells assessed as effect on apoptotic index at 20 uM after 72 hrs by DNA laddering assay; type: functional; procedure, shortened: as §5
[33] = system: DU-145; experiment: Cell cycle arrest in human DU145 cells assessed as accumulation at G2/M phase at 20 uM after 24 hrs by propidium iodide staining-based flow cytometry; type: functional; procedure, shortened: as §1
[34] = system: HCT-116; experiment: Cytotoxicity against human HCT116 cells harboring p53 protein after 72 hrs by MTT assay; type: functional, cell-based; settings: HCT-116, 72 h; procedure, shortened: as §2
[35] = system: HCT-116; experiment: Inhibition of mitosis in human HCT116 cells assessed as appearance of monopolar spindle at 5 uM after 24 hrs by immunofluorescence assay; type: functional; parameters: scale not given: the % may be the effect or the level left; procedure, shortened: as §4
[36] = system: HCT-116; experiment: Inhibition of mitosis in human HCT116 cells assessed as appearance of bipolar spindle with large mass of lagging chromosomes at spindle poles at 10 uM after 24 hrs by immunofluorescence assay; type: functional; parameters: scale not given: the % may be the effect or the level left; procedure, shortened: as §4
[37] = system: HCT-116; experiment: Induction of apoptosis in human HCT116 cells assessed as appearance of tetraploid nucleus at 5 to 20 uM after 48 hrs by flow cytometry; type: functional, cell-based; procedure, shortened: as §1
[38] = system: HCT-116; experiment: Induction of apoptosis in human HCT116 cells assessed as effect on apoptotic index at 20 uM after 72 hrs by DNA laddering assay; type: functional; procedure, shortened: as §5
[39] = system: HCT-116; experiment: Induction of apoptosis in human HCT116 cells assessed as appearance of hypodiploid nucleus at 20 uM after 72 hrs by TUNEL assay; type: functional, cell-based; procedure, shortened: as §5

SMILES: CC(=O)O[C@@H]1C=C[C@H](OCCCCCOc2cc(O)c3c(=O)c(-c4ccc(O)cc4)coc3c2)O[C@H]1C
- Activity [1]: Dose-dependent effect
- IC50 [2]: 8.08 µM
- Activity [3]: 3.5

SMILES: O=c1c(-c2ccc(O)cc2)coc2cc(O)cc(O)c12 [GENISTEIN]
- IC50 [4]: 41.7 µM
- IC50 [5]: 30.7 µM
- IC50 [6]: 15.9 µM
- IC50 [2]: 34.9 µM
- IC50 [7]: > 100 µM
- IC50 [8]: 62.7 µM
- IC50 [9]: 96.7 µM
- IC50 [10]: 43.1 µM
- Activity [3]: 1.8
- IC50 [11]: 47.3 µM
- IC50 [12]: 65.2 µM
- IC50 [13]: 52.8 µM
- IC50 [14]: 89.4 µM

SMILES: CC(=O)OC[C@H]1O[C@H](OCCCOc2cc(O)c3c(=O)c(-c4ccc(O)cc4)coc3c2)C=C[C@@H]1OC(C)=O
- IC50 [2]: 19.9 µM

SMILES: CCCO[C@H]1C=C[C@@H](OC(C)=O)[C@H](C)O1
- IC50 [2]: 550 µM

SMILES: CC(=O)O[C@@H]1C=C[C@H](OCCCOc2cc(O)c3c(=O)c(-c4ccc(O)cc4)coc3c2)O[C@H]1C
- Activity [1]: Dose-dependent effect
- Activity [15]: 31%
- Activity [16]: 85%
- IC50 [4]: 3.05 µM
- Activity [17]: 3%
- Activity [18]: 40%
- Activity [19]: 42%
- Activity [20]: 16%
- IC50 [5]: 18 µM
- IC50 [6]: 9.85 µM
- Activity [21]: 12%
- IC50 [2]: 4.76 µM
- Activity [22]: 44%
- IC50 [7]: 23.3 µM
- Activity [23]: Active
- Activity [24]: 1%
- IC50 [8]: 8.88 µM
- Activity [25]: 2%
- inhibition [26]: Dose-dependent effect
- IC50 [27]: 6.21 µM
- Activity [28]: 14%
- IC50 [9]: 28 µM
- IC50 [10]: 14.7 µM
- Activity [29]: 39.7%
- Activity [3]: 13.2
- Activity [30]: 15%
- Activity [31]: 31.6%
- Activity [32]: 15%
- IC50 [11]: 14.5 µM
- Activity [33]: 46.1%
- IC50 [34]: 4.76 µM
- IC50 [12]: 10.7 µM
- IC50 [13]: 36.1 µM
- Activity [35]: 0%
- Activity [36]: 38%
- Activity [37]: Active
- IC50 [14]: 16.7 µM
- Activity [38]: 12%
- Activity [39]: Active

SMILES: O=c1c(-c2ccc(O)cc2)coc2cc(OCCO)cc(O)c12
- IC50 [2]: 25 µM
